pIC50: −log10 of the molar value.
Experiments:
Assay type in all cases: functional, cell-based
[1] = Cytotoxicity against human KB/HeLa cells after 48 hrs by XTT assay
L1210 = experiment: Cytotoxicity against mouse L1210 cells after 48 hrs by XTT assay; details: L1210, 48 h
SK-OV-3 = experiment: Cytotoxicity against human SKOV3 cells after 48 hrs by XTT assay; details: SK-OV-3, 48 h
[2] = Cell cycle arrest in human KB/HeLa cells assessed as accumulation in G2/M phase by cytometric analysis
Summary of the method: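 HeLa/KB cells; nuclei isolated with detergent lysis, trypsin, RNA digestion and spermine chromatin stabilisation, then stained stoichiometrically with propidium iodide. Read by flow cytometry with doublet discrimination, FL2 detector collecting 564–606 nm emission; DNA histograms analysed for cell cycle phase distribution across a concentration series (dose–response).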

Structure (SMILES) | pIC50 [1] | pIC50 (L1210) | pIC50 (SK-OV-3) | Activity [2]
CCOC(=O)c1ccc(NC(=O)C(=O)c2cn(Cc3ccc(F)cc3)c3ccccc23)cc1 | 5.40 | 5.40 | 5.40 | 
O=C(Nc1ccncc1)C(=O)c1cn(Cc2ccc(F)cc2)c2ccccc12 | 7.27 | 6.34 | 6.34 | Dose-dependent effect
O=C(Nc1ccc(F)cc1)C(=O)c1cn(Cc2ccc(F)cc2)c2ccccc12 | 5.10 | 5.35 | < 5.00 | 
O=C(Nc1cccnc1)C(=O)c1cn(Cc2ccc(F)cc2)c2ccccc12 | 5.33 | 5.33 | 5.33 | 
O=C(C(=O)N1CCN(c2ccncc2)CC1)c1cn(Cc2ccc(F)cc2)c2ccccc12 | < 5.00 | 5.40 | < 5.00 | 
O=C(Nc1ccc([N+](=O)[O-])cc1)C(=O)c1cn(Cc2ccc(F)cc2)c2ccccc12 | < 5.00 | < 5.00 | < 5.00 | 
N#Cc1ccc(NC(=O)C(=O)c2cn(Cc3ccc(F)cc3)c3ccccc23)cc1 | < 5.00 | < 5.00 | < 5.00 | 
O=C(Nc1ccc(Br)cc1)C(=O)c1cn(Cc2ccc(F)cc2)c2ccccc12 | 5.41 | 5.41 | 5.41 | 
O=C(Nc1ccccn1)C(=O)c1cn(Cc2ccc(F)cc2)c2ccccc12 | < 5.00 | 5.08 | < 5.00 | 
COc1cc(NC(=O)C(=O)c2cn(Cc3ccc(F)cc3)c3ccccc23)cc(OC)c1OC | 6.42 | 6.42 | 5.42 | 
O=C(Nc1ccncc1)C(=O)c1cn(Cc2ccc(Cl)cc2)c2ccccc12 [INDIBULIN] | 7.36 | 7.36 | 7.11 | Dose-dependent effect
